Experimental data reported in ChEMBL document CHEMBL1157575, “Antitumor agents. 272. Structure-activity relationships and in vivo selective anti-breast cancer activity of novel neo-tanshinlactone analogues” (J Med Chem, 2010).
In brackets after ≈: the same amount, converted by molar mass.

Experiments:
MCF7 = assay: Growth inhibition of human MCF7 cells after 72 hrs by SRB assay; format: functional; conditions: MCF7, 72 h, read-out: ED50 (the source's name)
Outline: (§1)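 SRB assay. Cells were grown in RPMI-1640 with 10% FBS at 37 °C and 5% CO2, then seeded in 96-well plates. Compound was added from DMSO stock, followed by 72 h incubation. Cells were fixed with 10% TCA, stained with 0.4% SRB, solubilized in 10 mM Tris base, and read at 515 nm. ED50 is the concentration giving 50% reduction of net protein increase versus control; mean of at least three independent determinations.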

SK-BR-3 = assay: Growth inhibition of human SK-BR-3 cells after 72 hrs by SRB assay; format: functional; conditions: SK-BR-3, 72 h, read-out: ED50 (the source's name); outline: as §1
ZR-75-1 [1] = assay: Growth inhibition of human ZR-75-1 cells after 72 hrs by SRB assay; format: functional; conditions: ZR-75-1, 72 h, read-out: ED50 (the source's name); outline: as §1
MDA-MB-231 = assay: Growth inhibition of human MDA-MB-231 cells after 72 hrs by SRB assay; format: functional; conditions: MDA-MB-231, 72 h, read-out: ED50 (the source's name); outline: as §1
A549 = assay: Cytotoxicity against human A549 cells after 72 hrs by SRB assay; format: functional; conditions: A549, 72 h, read-out: ED50 (the source's name)
DU-145 = assay: Cytotoxicity against human DU145 cells after 72 hrs by SRB assay; format: functional; conditions: DU-145, 72 h, read-out: ED50 (the source's name)
KB = assay: Cytotoxicity against human KB cells after 72 hrs by SRB assay; format: functional; conditions: read-out: ED50 (the source's name); outline: as §1
[2] = Cytotoxicity against human KBVIN cells after 72 hrs by SRB assay; format: functional; conditions: read-out: ED50 (the source's name); outline: as §1
ZR-75-1 [3] = assay: Selectivity for ED50 for human ZR-75-1 to ED50 for human SK-BR-3; format: functional
Outline: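 SRB growth assay: ZR-75-1 and SK-BR-3 cells in RPMI-1640 with 10% FBS at 37 °C under 5% CO2, seeded in 96-well plates, compound added from DMSO stock, 72 h exposure, TCA fixation, SRB staining, absorbance at 515 nm. ED50 is 50% reduction of net protein increase, averaged from ≥3 independent runs; ratio of ZR-75-1 to SK-BR-3 ED50.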

ZR-75-1 [4] = assay: Antitumor activity against human ZR-75-1 cells xenografted in athymic nude mouse SCID assessed as mean time to end point at 20 mg/kg, ip administered in Q4D X 5 schedule; format: functional; conditions: route intraperitoneal
Outline: (§2)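 Female SCID mice, 5 weeks old, 20-24 g, implanted s.c. in the right flank with 1 × 10^7 ZR-75-1 cells in PBS. Tumors were caliper-measured, with volume = w² × l/2. Dosing was i.p. in vehicle (4% benzyl alcohol/6% cremophor/90% D5W); vehicle controls were given qod to end. TTE is the mean time to endpoint. %TGD = (T−C)/C × 100. Logrank test, P ≤ 0.05.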

ZR-75-1 [5] = assay: Antitumor activity against human ZR-75-1 cells xenografted in athymic nude mouse SCID assessed as tumor growth delay at 20 mg/kg, ip administered in Q4D X 5 schedule; format: functional; conditions: route intraperitoneal; outline: as §2
[6] = Cytotoxicity against human 184A1 cells after 72 hrs by MTT assay; format: cell-based; conditions: read-out: ED50
Outline: (§3)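 MTT assay. Cells were seeded at 5000/well in recommended growth medium and incubated overnight. Compound was added in DMSO, followed by 72 h at 37 °C in 5% CO2. MTT reagent was added for 2 h and formazan was read at OD 570 nm. Values were interpolated ED50; data are from replicates in a single experiment.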

[7] = Cytotoxicity against human MCF10A cells after 72 hrs by MTT assay; format: cell-based, MCF-10A; conditions: read-out: ED50; outline: as §3
ZR-75-1 [8] = assay: Antitumor activity against human ZR-75-1 cells xenografted in athymic nude mouse SCID assessed as mean time to end point at 10 mg/kg, ip administered in QOD schedule; format: functional; conditions: route intraperitoneal; outline: as §2
ZR-75-1 [9] = assay: Antitumor activity against human ZR-75-1 cells xenografted in athymic nude mouse SCID assessed as tumor growth delay at 10 mg/kg, ip administered in QOD schedule; format: functional; conditions: route intraperitoneal; outline: as §2
[10] = molecular target: Casein kinase II subunit alpha (Homo sapiens) (UniProt P68400); assay: Inhibition of human recombinant CK2alpha1 expressed in Sf9 cells at 10 uM
[11] = molecular target: Tyrosine-protein kinase ABL1 (Mus musculus) (UniProt P00520); assay: Inhibition of mouse recombinant ABL expressed in Escherichia coli at 10 uM
[12] = molecular target: RAC-alpha serine/threonine-protein kinase (Homo sapiens) (UniProt P31749); assay: Inhibition of human recombinant AKT1 expressed in Sf21 cells at 10 uM
RAC-alpha serine/threonine-protein kinase (Homo sapiens), sequence (P31749 whole entry): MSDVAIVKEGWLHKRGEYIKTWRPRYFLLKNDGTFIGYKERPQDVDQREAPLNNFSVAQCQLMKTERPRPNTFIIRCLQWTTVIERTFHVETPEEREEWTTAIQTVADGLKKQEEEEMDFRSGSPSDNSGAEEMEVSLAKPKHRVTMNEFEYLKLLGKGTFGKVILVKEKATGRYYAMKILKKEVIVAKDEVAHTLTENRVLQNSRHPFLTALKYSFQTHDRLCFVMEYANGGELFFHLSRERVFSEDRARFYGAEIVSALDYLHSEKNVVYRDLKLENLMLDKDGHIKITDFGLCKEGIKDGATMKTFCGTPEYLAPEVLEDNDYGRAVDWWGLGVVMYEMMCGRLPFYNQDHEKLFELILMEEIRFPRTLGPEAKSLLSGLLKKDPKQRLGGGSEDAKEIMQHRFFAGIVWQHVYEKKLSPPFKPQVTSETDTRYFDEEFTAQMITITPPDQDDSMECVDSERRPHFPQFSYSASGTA

Casein kinase II subunit alpha (Homo sapiens), sequence (P68400 whole entry, looked up): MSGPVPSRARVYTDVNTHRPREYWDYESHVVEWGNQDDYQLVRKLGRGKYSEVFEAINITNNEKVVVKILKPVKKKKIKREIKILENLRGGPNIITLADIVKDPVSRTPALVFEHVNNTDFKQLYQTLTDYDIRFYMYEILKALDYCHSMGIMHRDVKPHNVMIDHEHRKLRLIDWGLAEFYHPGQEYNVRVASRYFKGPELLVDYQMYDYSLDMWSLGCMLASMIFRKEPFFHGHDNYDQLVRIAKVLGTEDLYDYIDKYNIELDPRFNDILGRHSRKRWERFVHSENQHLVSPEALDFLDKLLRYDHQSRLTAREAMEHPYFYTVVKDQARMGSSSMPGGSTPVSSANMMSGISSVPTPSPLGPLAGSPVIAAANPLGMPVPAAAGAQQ
Tyrosine-protein kinase ABL1 (Mus musculus), sequence (P00520 whole entry): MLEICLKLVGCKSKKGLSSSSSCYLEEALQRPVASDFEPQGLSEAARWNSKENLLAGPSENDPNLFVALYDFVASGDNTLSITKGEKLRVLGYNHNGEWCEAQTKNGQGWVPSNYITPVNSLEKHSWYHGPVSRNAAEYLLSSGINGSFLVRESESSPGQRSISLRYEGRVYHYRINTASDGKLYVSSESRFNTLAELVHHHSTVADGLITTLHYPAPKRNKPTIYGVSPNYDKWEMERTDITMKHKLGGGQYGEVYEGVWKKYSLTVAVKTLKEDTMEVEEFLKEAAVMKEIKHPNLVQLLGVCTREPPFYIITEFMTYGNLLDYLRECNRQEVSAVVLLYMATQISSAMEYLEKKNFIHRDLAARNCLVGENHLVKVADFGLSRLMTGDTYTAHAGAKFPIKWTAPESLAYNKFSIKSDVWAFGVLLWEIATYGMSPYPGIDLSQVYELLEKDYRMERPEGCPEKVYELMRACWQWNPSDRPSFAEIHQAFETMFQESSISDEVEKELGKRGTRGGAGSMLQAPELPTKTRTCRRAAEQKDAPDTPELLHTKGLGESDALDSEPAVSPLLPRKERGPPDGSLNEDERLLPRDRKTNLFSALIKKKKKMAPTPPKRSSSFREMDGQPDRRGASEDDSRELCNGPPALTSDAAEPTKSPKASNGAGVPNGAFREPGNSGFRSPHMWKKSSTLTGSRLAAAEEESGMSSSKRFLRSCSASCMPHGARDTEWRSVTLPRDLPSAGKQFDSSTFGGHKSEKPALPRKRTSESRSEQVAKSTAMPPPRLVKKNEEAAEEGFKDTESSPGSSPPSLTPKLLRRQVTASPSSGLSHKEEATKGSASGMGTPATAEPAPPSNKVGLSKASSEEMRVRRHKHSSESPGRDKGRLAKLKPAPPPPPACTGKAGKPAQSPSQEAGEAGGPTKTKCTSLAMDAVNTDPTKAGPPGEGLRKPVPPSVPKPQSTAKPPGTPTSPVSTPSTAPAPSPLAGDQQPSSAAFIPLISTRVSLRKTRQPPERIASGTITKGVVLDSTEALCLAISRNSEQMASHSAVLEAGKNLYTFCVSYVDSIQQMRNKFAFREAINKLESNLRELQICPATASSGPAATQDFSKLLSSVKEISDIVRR

Row | Compound | EC50 (MCF7) [µg/mL] | EC50 (SK-BR-3) [µg/mL] | EC50 (ZR-75-1 [1]) [µg/mL] | EC50 (MDA-MB-231) [µg/mL] | EC50 (KB) [µg/mL] | also measured
1 | Cc1cc2c(=O)oc3c4ccccc4ccc3c2o1 | > 20 | 12 (≈ 48 µM) | – | – | – | –
2 | Cc1coc2c1c(=O)oc1c3cccc(O)c3ccc21 | 15 (≈ 56.3 µM) | 5 (≈ 18.8 µM) | – | – | – | –
3 | CCc1coc2c1c(=O)oc1c3cccc(C)c3ccc21 | 7.5 (≈ 26.9 µM) | 11 (≈ 39.5 µM) | – | – | – | –
4 | Cc1coc2c1c(=O)oc1c3cccc(C(C)Br)c3ccc21 (centres undefined) | – | 0.1 (≈ 0.28 µM) | 0.1 (≈ 0.28 µM) | 14 (≈ 39.2 µM) | 13 (≈ 36.4 µM) | EC50 (A549): > 20 µg/mL; EC50 (DU-145): 18 µg/mL (≈ 50.4 µM); EC50 [2]: > 20 µg/mL
5 | Cc1coc2c1c(=O)oc1c3cccc(C(C)C)c3ccc21 | 1.4 (≈ 4.79 µM) | 2 (≈ 6.84 µM) | 0.2 (≈ 0.684 µM) | > 10 | 11 (≈ 37.6 µM) | EC50 [2]: 7.3 µg/mL (≈ 25 µM); Ratio ED50 (ZR-75-1 [3]): 10
6 | CCc1cccc2c1ccc1c3occ(C)c3/c(=N/O)oc21 | > 20 | 19 (≈ 64.8 µM) | – | – | – | –
7 | Cc1oc2c(c1C)c(=O)oc1c3ccccc3ccc21 | > 20 | 6.9 (≈ 26.1 µM) | – | – | – | –
8 | Cc1coc2c1c(=O)oc1c3cccc(F)c3ccc21 | 4.5 (≈ 16.8 µM) | 1.1 (≈ 4.1 µM) | 0.8 (≈ 2.98 µM) | > 10 | 13 (≈ 48.5 µM) | EC50 (A549): 14 µg/mL (≈ 52.2 µM); EC50 (DU-145): 18 µg/mL (≈ 67.1 µM); EC50 [2]: 15 µg/mL (≈ 55.9 µM)
9 | Cc1coc2c1c(=O)oc1c3ccccc3ccc21 | 4 (≈ 16 µM) | 1 (≈ 4 µM) | 4 (≈ 16 µM) | – | – | –
10 | Cc1ccc2c(=O)oc3c4ccccc4ccc3c2c1 | – | > 20 | – | – | – | –
11 | Cc1coc2c1c(=O)sc1c3ccccc3ccc21 | > 20 | 12 (≈ 45.1 µM) | – | – | – | –
12 | COc1cccc2c1ccc1c3occ(C)c3c(=O)oc21 | 2.3 (≈ 8.21 µM) | 0.2 (≈ 0.714 µM) | 0.1 (≈ 0.357 µM) | 6.4 (≈ 22.8 µM) | 13 (≈ 46.4 µM) | EC50 (DU-145): 14 µg/mL (≈ 50 µM); EC50 [2]: 12 µg/mL (≈ 42.8 µM)
13 | CCc1cccc2c1ccc1c3oc(C)cc3c(=O)oc21 | > 20 | 2.1 (≈ 7.55 µM) | 2.2 (≈ 7.9 µM) | 9.6 (≈ 34.5 µM) | 14 (≈ 50.3 µM) | EC50 (A549): 12 µg/mL (≈ 43.1 µM); EC50 [2]: 13 µg/mL (≈ 46.7 µM)
14 | CCCn1c(=O)c2c3occ(C)c3c(=O)oc2c2ccccc21 | > 20 | 15 (≈ 48.5 µM) | – | – | – | –
15 | CCc1cccc2c1ccc1c3oc(C)c(C)c3c(=O)oc21 | 8 (≈ 27.4 µM) | 9.8 (≈ 33.5 µM) | – | – | – | –
16 | Cc1coc2c1c(=O)oc1c3ccccc3n(C)c(=O)c21 | 11 (≈ 39.1 µM) | 12 (≈ 42.7 µM) | – | – | – | –

Row | Compound | EC50 (MCF7) [µg/mL] | EC50 (SK-BR-3) [µg/mL] | EC50 (ZR-75-1 [1]) [µg/mL] | EC50 (MDA-MB-231) [µg/mL] | EC50 (KB) [µg/mL] | also measured
17 | Cc1cccc2c1ccc1c3occ(C)c3c(=O)oc21 | 0.6 (≈ 2.27 µM) | 0.2 (≈ 0.757 µM) | 0.3 (≈ 1.14 µM) | 10 (≈ 37.8 µM) | – | –
18 | CCCc1cccc2c1ccc1c3occ(C)c3c(=O)oc21 | 1.2 (≈ 4.1 µM) | 0.1 (≈ 0.342 µM) | 0.3 (≈ 1.03 µM) | > 10 | 12 (≈ 41 µM) | EC50 (DU-145): 15 µg/mL (≈ 51.3 µM); EC50 [2]: 11 µg/mL (≈ 37.6 µM); Ratio ED50 (ZR-75-1 [3]): 3
19 | Cc1coc2c1c(=O)oc1c3cccc(OCCN(C)C)c3ccc21 | 5 (≈ 14.8 µM) | 5.8 (≈ 17.2 µM) | – | – | – | –
20 | CCc1cccc2c1ccc1c3occ(CC)c3c(=O)oc21 | 1.3 (≈ 4.45 µM) | 1.5 (≈ 5.13 µM) | 0.6 (≈ 2.05 µM) | > 10 | 12 (≈ 41 µM) | EC50 (A549): 18 µg/mL (≈ 61.6 µM); EC50 (DU-145): 16 µg/mL (≈ 54.7 µM); EC50 [2]: 15 µg/mL (≈ 51.3 µM)
21 | CCc1cccc2c1ccc1c3occ(C)c3c(=S)oc21 | > 20 | 16 (≈ 54.4 µM) | – | – | – | –
22 | CC1COc2c1c(=O)oc1c2ccc2ccccc21 (centres undefined) | – | 14 (≈ 55.5 µM) | – | – | – | –
23 | CCc1cccc2c1ccc1c3occ(-c4ccc(OC)cc4)c3c(=O)oc21 | > 20 | > 20 | – | – | – | –
24 | CC(=O)O[C@H]1C(=O)[C@@]2(C)[C@H]([C@H](OC(=O)c3ccccc3)[C@]3(O)C[C@H](OC(=O)[C@H](O)[C@@H](NC(=O)c4ccccc4)c4ccccc4)C(C)=C1C3(C)C)[C@]1(OC(C)=O)CO[C@@H]1C[C@@H]2O [PACLITAXEL] | – | – | – | – | – | Activity (ZR-75-1 [4]): 35 days; Activity (ZR-75-1 [5]): 132%
25 | CCc1cccc2c1ccc1c3c(c(=O)oc12)C(C)CO3 (centres undefined) | – | 5.1 (≈ 18.2 µM) | – | – | – | –
26 | CCOc1cccc2c1ccc1c3occ(C)c3c(=O)oc21 | > 20 | 2.5 (≈ 8.49 µM) | 1.9 (≈ 6.46 µM) | 9.8 (≈ 33.3 µM) | 3.7 (≈ 12.6 µM) | EC50 (A549): 3.5 µg/mL (≈ 11.9 µM); EC50 (DU-145): 4.7 µg/mL (≈ 16 µM); EC50 [2]: 5.3 µg/mL (≈ 18 µM)
27 | COc1ccc(-c2coc3c2c(=O)oc2c4ccccc4ccc32)cc1 | – | 5.8 (≈ 16.9 µM) | – | – | – | –
28 | Cc1coc2c1c(=S)oc1c3ccccc3ccc21 | > 20 | > 20 | – | – | – | –
29 | Cc1coc2c1c(=O)[nH]c1c3ccccc3ccc12 | – | 4.4 (≈ 17.7 µM) | – | – | – | –
30 | CC(=O)Oc1cccc2c1ccc1c3occ(C)c3c(=O)oc21 | 6 (≈ 19.5 µM) | 5.7 (≈ 18.5 µM) | – | – | – | –
31 | CCc1cccc2c1ccc1c3occ(C)c3c(=O)oc21 | 0.2 (≈ 0.719 µM) | 0.1 (≈ 0.359 µM) | 0.1 (≈ 0.359 µM) | 8.8 (≈ 31.6 µM) | 13 (≈ 46.7 µM) | EC50 (A549): 11 µg/mL (≈ 39.5 µM); EC50 (DU-145): 16 µg/mL (≈ 57.5 µM); CC50 at 72 h [6]: 4.4 µg/mL (≈ 15.8 µM); CC50 at 72 h [7]: 2.7 µg/mL (≈ 9.7 µM); Activity (ZR-75-1 [8]): 29.5 days; Activity (ZR-75-1 [9]): 95%; inhibition [10]: 99%; inhibition [11]: 93%; inhibition [12]: 93%
32 | CCc1coc2c1c(=O)oc1c3ccccc3ccc21 | 2.5 (≈ 9.46 µM) | 1.8 (≈ 6.81 µM) | 2.3 (≈ 8.7 µM) | > 10 | 7.5 (≈ 28.4 µM) | EC50 (A549): 8.2 µg/mL (≈ 31 µM); EC50 (DU-145): 8.7 µg/mL (≈ 32.9 µM); EC50 [2]: 6.6 µg/mL (≈ 25 µM)
